Key:
Left cardiac atrium [1] = assay: Negative inotropic activity in guinea pig left atrium assessed as decrease in developed tension at 0.001 to 100 uM relative to control; assay type: ADME, tissue-based; conditions: Cavia porcellus
[2] = molecular target: T1, Voltage-gated L-type calcium channel (Homo sapiens, UniProt Q13936+Q13698+Q01668+O60840); assay: Inhibition of voltage-dependent L-type calcium channel in human U373MG cells assessed as protection against oxygen glucose deprivation/reperfusion-induced injury by measuring recovery of cell viability at 20 uM administered at onset of reperfusion period measured after 16 hrs by alamar blue assay relative to control; assay type: cell-based
How it was run: (§1)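 U-373 MG astrocytoma cells seeded at 30000 cells/ml and grown 24 or 48 h (37 °C/5% CO2). OGD: 24 h at 37 °C in glucose-free DMEM pre-bubbled with 95% N2/5% CO2, in a sealed nitrogen-flushed chamber. Then 16 h reperfusion in normal medium; compounds added at reperfusion, diluted from DMSO stock (DMSO ≤0.1%). Viability by alamarBlue, 4 h at 37 °C, fluorescence ex 530–560/em 590 nm. Expressed as % recovery from injury, mean ± S.E. of ≥3 experiments in sixuplicate.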

Aorta [3] = assay: Inhibition of calcium-induced contraction in K+-depolarized guinea pig aortic strips at 10^-4 M relative to control; assay type: tissue-based; conditions: Cavia porcellus
[4] = molecular target: T1, Voltage-gated L-type calcium channel; assay: Inhibition of voltage-dependent L-type calcium channel in human SH-SY5Y cells assessed as protection against glutamate-induced excitotoxicity by measuring recovery of cell viability at 20 uM measured after 24 hrs by alamar blue-based fluorescence method relative to control
[5] = Selectivity ratio of EC50 for negative chronotropic activity in guinea pig spontaneously beating right atrium to EC50 for negative inotropic activity in guinea pig left atrium; assay type: ADME, tissue-based, Cavia porcellus
Left cardiac atrium [6] = assay: Negative inotropic activity in guinea pig left atrium assessed as decrease in developed tension at 5 x 10^-6 M relative to control; assay type: ADME, tissue-based, Cavia porcellus; set-up: scale not given: the % may be the effect or the level left; conditions: 5 µM
[7] = molecular target: T1, Voltage-gated L-type calcium channel; assay: Inhibition of voltage-dependent L-type calcium channel in human U373MG cells assessed as protection against oxygen glucose deprivation/reperfusion-induced injury by measuring recovery of cell viability at 1 uM administered at onset of reperfusion period measured after 16 hrs by alamar blue assay relative to control; assay type: cell-based; how it was run: as §1
Right cardiac atrium [8] = assay: Negative chronotropic activity in guinea pig spontaneously beating right atrium assessed as decrease in atrial rate; assay type: tissue-based; conditions: Cavia porcellus
[9] = molecular target: T1, Voltage-gated L-type calcium channel; assay: Inhibition of voltage-dependent L-type calcium channel in human SH-SY5Y cells assessed as protection against glutamate-induced excitotoxicity by measuring recovery of cell viability at 1 uM measured after 24 hrs by alamar blue-based fluorescence method relative to control
Right cardiac atrium [10] = assay: Negative chronotropic activity in guinea pig spontaneously beating right atrium assessed as decrease in atrial rate at 5 x 10^-6 M relative to control; assay type: ADME, tissue-based, Cavia porcellus; set-up: scale not given: the % may be the effect or the level left; conditions: 5 µM
Right cardiac atrium [11] = assay: Negative chronotropic activity in guinea pig spontaneously beating right atrium assessed as decrease in atrial rate at 10^-5 M relative to control; assay type: ADME, tissue-based, Cavia porcellus; set-up: scale not given: the % may be the effect or the level left; conditions: 10 µM
Left cardiac atrium [12] = assay: Negative inotropic activity in guinea pig left atrium assessed as decrease in developed tension at 5 x 10^-5 M relative to control; assay type: ADME, tissue-based, Cavia porcellus; set-up: scale not given: the % may be the effect or the level left; conditions: 50 µM
Aorta [13] = assay: Inhibition of calcium-induced contraction in K+-depolarized guinea pig aortic strips at 5 x 10^-5 M relative to control; assay type: tissue-based; conditions: Cavia porcellus
Right cardiac atrium [14] = assay: Negative chronotropic activity in guinea pig spontaneously beating right atrium assessed as decrease in atrial rate at 10^-6 M relative to control; assay type: ADME, tissue-based, Cavia porcellus; set-up: scale not given: the % may be the effect or the level left; conditions: 1 µM
[15] = molecular target: T2, Voltage-gated L-type calcium channel (Rattus norvegicus, UniProt P22002+Q02485+P27732); assay: Inhibition of voltage-dependent L-type calcium channel in Wistar rat brain slices assessed as protection against oxygen glucose deprivation/reperfusion-induced injury by measuring recovery of edema formation at 20 uM administered at onset of reperfusion period measured after 90 mins relative to control; set-up: scale not given: the % may be the effect or the level left; conditions: 1.5 h
[16] = molecular target: T2, Voltage-gated L-type calcium channel; assay: Inhibition of voltage-dependent L-type calcium channel in Wistar rat brain slices assessed as protection against oxygen glucose deprivation/reperfusion-induced injury by measuring recovery of LDH release at 20 uM administered at onset of reperfusion period measured after 90 mins by spectrophotometric assay relative to control; set-up: scale not given: the % may be the effect or the level left; conditions: 1.5 h
Left cardiac atrium [17] = assay: Negative inotropic activity in guinea pig left atrium assessed as decrease in developed tension at 5 x 10^-7 M relative to control; assay type: ADME, tissue-based, Cavia porcellus; set-up: scale not given: the % may be the effect or the level left; conditions: 0.5 µM
Right cardiac atrium [18] = assay: Negative chronotropic activity in guinea pig right atrium assessed as decrease in atrial rate at 5 x 10^-6 M relative to control; set-up: scale not given: the % may be the effect or the level left; conditions: 5 µM
[19] = test system: Left cardiac atrium (Cavia porcellus); assay: Negative inotropic activity in guinea pig left atrium assessed as decrease in developed tension
Right cardiac atrium [20] = assay: Negative inotropic activity in guinea pig right atrium assessed as decrease in developed tension at 10^-5 M relative to control; assay type: ADME, tissue-based, Cavia porcellus; set-up: scale not given: the % may be the effect or the level left; conditions: 10 µM
Right cardiac atrium [21] = assay: Negative chronotropic activity in guinea pig spontaneously beating right atrium assessed as decrease in atrial rate at 5 x 10^-5 M relative to control; assay type: tissue-based, Cavia porcellus; set-up: scale not given: the % may be the effect or the level left; conditions: 50 µM
Left cardiac atrium [22] = assay: Negative inotropic activity in guinea pig left atrium assessed as decrease in developed tension at 10^-6 M relative to control; assay type: ADME, tissue-based, Cavia porcellus; set-up: scale not given: the % may be the effect or the level left; conditions: 1 µM
Left cardiac atrium [23] = assay: Negative inotropic activity in guinea pig left atrium assessed as decrease in developed tension at 10^-4 M relative to control; assay type: ADME, tissue-based, Cavia porcellus; set-up: scale not given: the % may be the effect or the level left; conditions: 100 µM
Right cardiac atrium [24] = assay: Negative inotropic activity in guinea pig right atrium assessed as decrease in developed tension at 10^-7 M relative to control; assay type: ADME, tissue-based, Cavia porcellus; set-up: scale not given: the % may be the effect or the level left; conditions: 0.1 µM
Right cardiac atrium [25] = assay: Negative chronotropic activity in guinea pig spontaneously beating right atrium assessed as decrease in atrial rate at 5 x 10^-7 M relative to control; assay type: ADME, tissue-based, Cavia porcellus; set-up: scale not given: the % may be the effect or the level left; conditions: 0.5 µM
Left cardiac atrium [26] = assay: Negative inotropic activity in guinea pig left atrium assessed as decrease in developed tension at 10^-5 M relative to control; set-up: scale not given: the % may be the effect or the level left; conditions: Left cardiac atrium, 10 µM
Right cardiac atrium [27] = assay: Negative chronotropic activity in guinea pig spontaneously beating right atrium assessed as decrease in atrial rate at 10^-7 M relative to control; assay type: ADME, tissue-based, Cavia porcellus; set-up: scale not given: the % may be the effect or the level left; conditions: 0.1 µM
Right cardiac atrium [28] = assay: Negative chronotropic activity in guinea pig spontaneously beating right atrium assessed as decrease in atrial rate at 10^-4 M relative to control; assay type: ADME, tissue-based, Cavia porcellus; set-up: scale not given: the % may be the effect or the level left; conditions: 100 µM
Right cardiac atrium [29] = assay: Negative inotropic activity in guinea pig right atrium assessed as decrease in developed tension at 10^-4 M relative to control; assay type: ADME, tissue-based, Cavia porcellus; set-up: scale not given: the % may be the effect or the level left; conditions: 100 µM

| SMILES | EC50 (Left cardiac atrium [1]) | Activity [2] | inhibition at 100 µM (Aorta [3]) | Activity [4] | Activity [7] | EC50 (Right cardiac atrium [8]) | Activity [9] | Activity (Right cardiac atrium [11]) | Activity [15] | Activity [16] | EC50 [19] | further results |
| --- | --- | --- | --- | --- | --- | --- | --- | --- | --- | --- | --- | --- |
| COC(=O)C1=C(C)NC(C)=C(C(=O)OC)C1c1c(-c2cc(Br)c(OC)cc2OC)nc2sccn12 | 300 nM | < 5% | 34% | < 5% | < 5% | 1670 nM | < 5% | – | – | – | – | Ratio EC50 [5]: 25 to 56; Activity (Left cardiac atrium [6]): 63%; Activity (Right cardiac atrium [10]): 74% |
| CCOC(=O)C1=C(C)NC(C)=C(C(=O)OCC)C1c1c(-c2ccc(F)cc2)nc2sc(Br)cn12 | – | < 5% | – | < 5% | < 5% | – | < 5% | 25% | – | – | – | Activity (Left cardiac atrium [12]): 37%; inhibition at 50 µM (Aorta [13]): 7% |
| CCOC(=O)C1=C(C)NC(C)=C(C(=O)OCC)C1c1c(-c2ccc(F)c(F)c2)nc2sccn12 | 21 nM | < 5% | 14% | 50.7% | < 5% | 100 nM | 37.4% | – | 80.5% | 20.5% | – | Ratio EC50 [5]: < 10; Activity (Right cardiac atrium [14]): 77%; Activity (Left cardiac atrium [17]): 83% |
| CCOC(=O)C1=C(C)NC(C)=C(C(=O)OCC)C1c1c(-c2ccc([N+](=O)[O-])cc2)nc2sc(F)cn12 | 24 nM | 28.5% | 13% | 51.1% | 22.2% | – | 28.8% | 20% | 76.4% | 23.3% | 77 nM | Activity (Right cardiac atrium [18]): 67%; Activity (Left cardiac atrium [17]): 78% |
| CCOC(=O)C1=C(C)NC(C)=C(C(=O)OCC)C1c1c(-c2cc(OC)ccc2OC)nc2sc(Br)cn12 | 26 nM | 29.32% | 22% | 57.6% | < 5% | 120 nM | < 5% | – | < 5% | < 5% | – | Ratio EC50 [5]: < 10; Activity (Left cardiac atrium [6]): 69%; Activity (Right cardiac atrium [14]): 94% |
| CCOC(=O)C1=C(C)NC(C)=C(C(=O)OCC)C1c1c(-c2cc([N+](=O)[O-])c(Cl)cc2Cl)nc2sc(Cl)cn12 | 81 nM | 15.4% | 17% | 40.7% | 16.5% | – | 40.8% | – | – | – | 220 nM | Activity (Left cardiac atrium [12]): 86%; Activity (Right cardiac atrium [20]): 82%; Activity (Right cardiac atrium [21]): 37% |
| CCOC(=O)C1=C(C)NC(C)=C(C(=O)OCC)C1c1c(-c2ccc(F)cc2)nc2sc(C)cn12 | – | 13.2% | 12% | 43.1% | 9.1% | 23 nM | 28.9% | – | – | – | – | Activity (Left cardiac atrium [22]): 37%; Activity (Right cardiac atrium [21]): 86% |
| CCOC(=O)C1=C(C)NC(C)=C(C(=O)OCC)C1c1c(-c2ccc(Cl)cc2)nc2sc(Cl)cn12 | 3500 nM | < 5% | 45% | 47.1% | < 5% | 1730 nM | 25.1% | – | – | – | – | Activity (Left cardiac atrium [23]): 73%; Activity (Right cardiac atrium [21]): 94% |
| CCOC(=O)C1=C(C)NC(C)=C(C(=O)OCC)C1c1c(-c2ccc(Cl)cc2)nc2sccn12 | 97 nM | < 5% | 43% | 44.4% | < 5% | – | 6.8% | – | – | – | 19 nM | Activity (Left cardiac atrium [23]): 61%; Activity (Right cardiac atrium [24]): 79%; Activity (Right cardiac atrium [25]): 38% |
| CCOC(=O)C1=C(C)NC(C)=C(C(=O)OCC)C1c1c(-c2ccccc2F)nc2sccn12 | 5150 nM | 36.8% | – | 62.2% | < 5% | 980 nM | 53.2% | 86% | – | – | – | Activity (Left cardiac atrium [12]): 55%; inhibition at 50 µM (Aorta [13]): 17% |
| CCOC(=O)C1=C(C)NC(C)=C(C(=O)OCC)C1c1c(-c2cc([N+](=O)[O-])c(Cl)cc2Cl)nc2sc(CC)cn12 | 33 nM | 26.7% | 15% | 41.6% | 21.2% | – | 14.7% | 40% | < 5% | 18% | 1470 nM | Activity (Right cardiac atrium [20]): 58%; Activity (Left cardiac atrium [17]): 67% |
| COC(=O)C1=C(C)NC(C)=C(C(=O)OC)C1c1ccccc1[N+](=O)[O-] [NIFEDIPINE] | – | 73.7% | – | 101.6% | 34.4% | 39 nM | 55% | – | – | – | – | Activity (Left cardiac atrium [26]): 97%; Activity ([15]; Brain): 95.7%; Activity (Right cardiac atrium [27]): 85%; Activity ([16]; Brain): 72.3% |
| CCOC(=O)C1=C(C)NC(C)=C(C(=O)OCC)C1c1c(-c2ccc([N+](=O)[O-])cc2)nc2sc(Cl)cn12 | 1370 nM | 26.1% | 12% | < 5% | 10.3% | – | < 5% | – | – | – | 2170 nM | Activity (Left cardiac atrium [23]): 74%; Activity (Right cardiac atrium [28]): 25%; Activity (Right cardiac atrium [29]): 79% |

Reference: ChEMBL document CHEMBL4385592, “4-Imidazo[2,1-b]thiazole-1,4-DHPs and neuroprotection: preliminary study in hits searching” (Eur J Med Chem, 2019)
